What was measured:
[1] = target: T1, Mitogen-activated protein kinase kinase kinase kinase 3 (Homo sapiens) (UniProt Q8IVH8); assay: Inhibition of MAP4K3 at 1 uM
T1 sequence (whole entry): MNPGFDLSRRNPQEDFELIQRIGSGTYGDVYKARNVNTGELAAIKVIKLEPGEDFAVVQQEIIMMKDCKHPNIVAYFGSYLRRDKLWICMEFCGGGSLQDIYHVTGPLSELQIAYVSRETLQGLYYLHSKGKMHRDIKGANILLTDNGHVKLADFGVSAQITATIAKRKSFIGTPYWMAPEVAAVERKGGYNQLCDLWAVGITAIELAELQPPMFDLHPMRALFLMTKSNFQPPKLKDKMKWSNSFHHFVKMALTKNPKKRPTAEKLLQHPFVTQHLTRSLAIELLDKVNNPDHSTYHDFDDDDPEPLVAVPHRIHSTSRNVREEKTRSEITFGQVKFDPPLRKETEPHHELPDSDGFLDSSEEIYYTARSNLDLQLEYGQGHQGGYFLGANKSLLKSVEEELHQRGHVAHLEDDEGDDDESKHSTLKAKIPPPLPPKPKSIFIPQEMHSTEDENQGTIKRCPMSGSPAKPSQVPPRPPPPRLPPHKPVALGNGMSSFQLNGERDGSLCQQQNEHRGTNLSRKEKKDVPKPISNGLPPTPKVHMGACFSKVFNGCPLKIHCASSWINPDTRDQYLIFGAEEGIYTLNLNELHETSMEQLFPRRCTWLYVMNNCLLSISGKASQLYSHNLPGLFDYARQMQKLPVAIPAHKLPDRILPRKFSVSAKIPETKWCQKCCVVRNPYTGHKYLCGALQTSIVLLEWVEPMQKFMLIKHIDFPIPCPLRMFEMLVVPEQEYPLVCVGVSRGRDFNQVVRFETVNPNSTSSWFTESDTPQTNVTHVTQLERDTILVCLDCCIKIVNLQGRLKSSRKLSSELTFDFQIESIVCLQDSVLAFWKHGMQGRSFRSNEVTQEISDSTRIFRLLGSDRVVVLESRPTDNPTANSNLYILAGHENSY
How it was run: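 Single-concentration screen on the Ambit KINOMEscan platform, run against a panel of 250–400 kinases. Per-kinase inhibition was also summarized as S(90), the fraction of kinases inhibited by more than 90%.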

[2] = target: T2, Serine/threonine-protein kinase D3 (Homo sapiens) (UniProt O94806); assay: Inhibition of PRKD3 at 1 uM
T2 sequence (whole entry): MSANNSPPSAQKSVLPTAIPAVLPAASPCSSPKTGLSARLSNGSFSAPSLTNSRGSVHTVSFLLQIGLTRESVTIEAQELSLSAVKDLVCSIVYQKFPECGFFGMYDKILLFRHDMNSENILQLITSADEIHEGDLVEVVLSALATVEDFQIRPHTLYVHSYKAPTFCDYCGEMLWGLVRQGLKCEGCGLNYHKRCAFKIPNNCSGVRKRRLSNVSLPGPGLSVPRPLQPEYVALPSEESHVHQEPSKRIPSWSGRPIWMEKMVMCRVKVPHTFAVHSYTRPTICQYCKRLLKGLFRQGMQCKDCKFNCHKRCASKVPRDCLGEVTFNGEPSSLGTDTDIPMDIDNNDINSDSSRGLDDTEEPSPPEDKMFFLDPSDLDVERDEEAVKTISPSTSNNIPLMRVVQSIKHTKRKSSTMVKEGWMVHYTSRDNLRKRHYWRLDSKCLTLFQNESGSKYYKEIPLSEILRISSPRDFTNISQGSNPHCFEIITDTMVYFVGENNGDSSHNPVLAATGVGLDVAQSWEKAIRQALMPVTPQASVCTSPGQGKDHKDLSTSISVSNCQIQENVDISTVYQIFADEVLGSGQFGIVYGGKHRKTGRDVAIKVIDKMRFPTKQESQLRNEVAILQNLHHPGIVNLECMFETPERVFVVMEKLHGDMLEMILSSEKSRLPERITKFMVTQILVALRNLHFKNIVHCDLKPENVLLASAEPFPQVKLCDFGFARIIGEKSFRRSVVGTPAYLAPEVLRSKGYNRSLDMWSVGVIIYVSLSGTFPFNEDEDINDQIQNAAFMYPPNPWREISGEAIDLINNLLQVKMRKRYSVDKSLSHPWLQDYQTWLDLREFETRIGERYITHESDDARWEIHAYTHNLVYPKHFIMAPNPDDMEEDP

[3] = target: Calcium/calmodulin-dependent protein kinase kinase 1 (Homo sapiens) (UniProt Q8N5S9); assay: Inhibition of CAMKK1 at 1 uM
How it was run: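 Ambit KINOMEscan screen at a single concentration across a 250–400 kinase panel, recorded as percent inhibition. Selectivity was expressed as S(90), the fraction of kinases inhibited >90%.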

[4] = target: Epidermal growth factor receptor (Homo sapiens) (UniProt P04626+P00533+Q15303+P21860); assay: Inhibition of EGFR L747-S752del, P753S mutant at 1 uM; assay type: protein assay
How it was run: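 Single-concentration screen using Ambit Bioscience KINOMEscan technology across a panel of 250–400 kinases. Per-kinase inhibition from this screen was summarized as S(90), the fraction of kinases inhibited by more than 90%.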

[5] = target: G protein-coupled receptor kinase 4 (Homo sapiens) (UniProt P32298); assay: Inhibition of GRK4 at 1 uM
Sequence of G protein-coupled receptor kinase 4 (Homo sapiens) (P32298 whole entry, looked up): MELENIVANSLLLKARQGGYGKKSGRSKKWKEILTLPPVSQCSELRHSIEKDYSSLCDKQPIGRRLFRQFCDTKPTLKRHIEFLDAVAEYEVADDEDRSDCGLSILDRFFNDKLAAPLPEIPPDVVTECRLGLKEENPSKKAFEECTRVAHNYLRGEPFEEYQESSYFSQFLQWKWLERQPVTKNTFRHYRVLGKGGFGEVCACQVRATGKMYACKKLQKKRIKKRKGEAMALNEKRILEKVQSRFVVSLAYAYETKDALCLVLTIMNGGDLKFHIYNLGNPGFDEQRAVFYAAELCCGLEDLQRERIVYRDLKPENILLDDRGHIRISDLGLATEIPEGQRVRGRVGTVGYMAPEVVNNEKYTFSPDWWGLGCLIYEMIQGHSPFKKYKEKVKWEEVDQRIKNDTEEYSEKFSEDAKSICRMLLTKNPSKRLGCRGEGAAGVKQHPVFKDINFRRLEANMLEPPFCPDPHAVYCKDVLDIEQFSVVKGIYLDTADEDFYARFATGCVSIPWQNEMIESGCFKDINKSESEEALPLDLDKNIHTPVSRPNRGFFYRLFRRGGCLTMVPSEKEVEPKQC

Sequence of Calcium/calmodulin-dependent protein kinase kinase 1 (Homo sapiens) (Q8N5S9 whole entry, looked up): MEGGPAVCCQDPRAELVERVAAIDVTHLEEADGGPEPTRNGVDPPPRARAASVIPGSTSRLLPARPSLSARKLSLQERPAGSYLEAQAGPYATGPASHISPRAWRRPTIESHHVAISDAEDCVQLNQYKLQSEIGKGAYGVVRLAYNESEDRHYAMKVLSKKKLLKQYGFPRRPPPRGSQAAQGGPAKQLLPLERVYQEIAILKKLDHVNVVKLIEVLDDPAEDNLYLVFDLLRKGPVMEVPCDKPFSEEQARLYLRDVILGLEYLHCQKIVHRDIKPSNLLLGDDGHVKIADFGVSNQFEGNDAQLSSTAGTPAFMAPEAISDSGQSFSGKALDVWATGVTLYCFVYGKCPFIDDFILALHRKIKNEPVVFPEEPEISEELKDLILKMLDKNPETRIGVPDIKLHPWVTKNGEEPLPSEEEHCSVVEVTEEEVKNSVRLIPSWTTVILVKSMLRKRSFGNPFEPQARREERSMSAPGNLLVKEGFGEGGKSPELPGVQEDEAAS

Row | Compound | inhibition [1] [%] | inhibition [2] [%] | inhibition [3] [%] | inhibition [4] [%] | inhibition [5] [%]
1 | CN1CCN(c2ccc(-c3cnc4c(c3)N(Cc3cc(Cl)ccc3C(F)(F)F)CCN4)cn2)CC1 | < 50 | < 50 | < 50 | < 50 | < 50
2 | FC(F)(F)c1ccc(Cl)cc1CN1CCNc2ncc(-c3ccnc(N4CCNCC4)c3)cc21 | 70 | < 50 | < 50 | < 50 | < 50
3 | CC(=O)N1CCN(c2cc(-c3cnc4c(c3)N(Cc3cc(Cl)ccc3C(F)(F)F)CCN4)ccn2)CC1 | < 50 | < 50 | < 50 | < 50 | < 50
4 | CN1CCN(c2ccc(-c3cnc4c(c3)N(Cc3cc(F)ccc3F)CCN4)cn2)CC1 | < 50 | < 50 | < 50 | < 50 | < 50
5 | CN1CCN(c2ccc(-c3cnc4c(c3)N(Cc3c(F)ccc(F)c3Cl)CCN4)cn2)CC1 | 91 | < 50 | < 50 | < 50 | < 50
6 | CN1CCN(c2ccc(-c3cnc4c(c3)N(Cc3cc(Cl)ccc3Cl)CCN4)cn2)CC1 | < 50 | < 50 | < 50 | < 50 | < 50

Second part, the compound after the results:

Row | inhibition [1] [%] | inhibition [2] [%] | inhibition [3] [%] | inhibition [4] [%] | inhibition [5] [%] | Compound
7 | < 50 |  | < 50 | < 50 |  | O=C(O)c1ccc(-c2cnc3c(c2)N(Cc2cc(Cl)ccc2C(F)(F)F)CCN3)cc1
8 | < 50 |  | < 50 | < 50 |  | O=C(c1ccc(-c2cnc3c(c2)N(Cc2cc(Cl)ccc2C(F)(F)F)CCN3)cc1)N1CCC(N2CCCC2)CC1
9 | < 50 |  | < 50 | < 50 |  | COC1CCN(C(=O)c2ccc(-c3cnc4c(c3)N(Cc3cc(Cl)ccc3C(F)(F)F)CCN4)cc2)CC1
10 | < 50 |  | < 50 | < 50 |  | O=C(c1ccc(-c2cnc3c(c2)N(Cc2cc(Cl)ccc2C(F)(F)F)CCN3)cc1)N1CCCCC1

From ChEMBL document CHEMBL1165965, “Synthesis and structure-activity relationships of 1,2,3,4-tetrahydropyrido[2,3-b]pyrazines as potent and selective inhibitors of the anaplastic lymphoma kinase” (Bioorg Med Chem, 2010)
